In assay [1] the test system is Plasmodium falciparum. Description: Antimalarial activity against multidrug-resistant Plasmodium falciparum K1 infected in human erythrocytes after 48 hrs by [3H]hypoxanthine incorporation assay. Format: functional, organism-based. The gist of the method: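 K1 parasites kept in RPMI 1640 with 20 mM HEPES, 32 mM NaHCO3, 10% human serum and 3% erythrocytes, at 37 °C under 3% CO2. Ring-stage culture (1.5% haematocrit, 1% parasitemia) was exposed to compound for 24 h at 0.1% DMSO final. 0.5 µCi [3H]hypoxanthine was then added for a further 24 h. Incorporation was scintillation-counted, and growth was expressed as treated/untreated cpm ×100.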

Assay [2] can be described thus: Cytotoxicity against HuCCa1 cells after 48 hrs by MTT assay. Type of assay: functional, cell-based. Conditions: Homo sapiens, HuCC-A1, 48 h; call rule not given here. In a few lines:
(§1)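 Adherent cells seeded at 10,000-20,000 per well and preincubated 24 h at 37 °C, 5% CO2. Serial dilutions of compound added in an equal volume of medium, DMSO as negative control, then 48 h further incubation. Surviving cells measured by MTT. IC50 is the concentration giving 50% growth inhibition relative to the DMSO control.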

Assay [3] concerns HepG2. Description: Cytotoxicity against human HepG2 cells after 48 hrs by MTT assay. Type of assay: functional, cell-based. The following applies: HepG2, 48 h. The gist of the method: as §1
For orientation: Formazan colour is commonly taken as a measure of viable cells.

Assay [4] relates to A549. Kind of assay: Cytotoxicity against human A549 cells after 48 hrs by MTT assay. Conditions: A549, 48 h. Type of assay: functional, cell-based. The gist of the method:
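Adherent cells seeded at 10,000-20,000 per well and preincubated 24 h at 37 °C, 5% CO2. Serial dilutions of compound added in an equal volume of medium, DMSO as negative control, then 48 h further incubation. Surviving cells measured by MTT.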

Assay [5] can be described thus: Cytotoxicity against human MOLT3 cells after 48 hrs by XTT assay. Conditions: MOLT-3, 48 h. Type of assay: functional, cell-based. In a few lines:
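Suspension MOLT-3 cells seeded at 10,000-20,000 per well and preincubated 24 h at 37 °C, 5% CO2. Compound serial dilutions added in an equal volume of medium, DMSO as negative control, then 48 h. Surviving cells measured by XTT. IC50 is the concentration inhibiting growth 50% relative to the DMSO control.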

Assay [6] deals with Vero. Description: Cytotoxicity against African green monkey Vero cells after 4 days by GFP detection method. Format: cell-based. The following applies: Chlorocebus sabaeus, 96 h. In a few lines:
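Vero cells stably transfected with pEGFP-N1, kept in MEM with 10% heat-inactivated FBS, 2 mM L-glutamine, 1 mM pyruvate, 0.8 mg/mL geneticin at 37 °C, 5% CO2. Cells at 3.3 × 10^4 cells/mL added to compounds prediluted in 0.5% DMSO, 384-well, 4 days. GFP fluorescence read at ex 485/em 535 nm, day-0 background subtracted. IC50 from 6-point 3-fold dilution curves.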

[7] abbreviates: Plasmodium falciparum, K1, read-out: IC50.

For orientation: IC50 means the concentration that inhibits the measured activity by half. As to `O=C1C(Cl)=C(Nc2cccc(S(=O)(=O)NCCc3ccccn3)c2)C(=O)c2ccccc21`, the IC50 result in assay [1] was “Not Active”; in assay [2] it was 5.77 µM; in assay [3], 5.13 µM; in assay [4] it was 3.93 µM; in assay [5], 2.2 µM; in assay [6] it was 20.2 µM.

Take `O=C1C(Cl)=C(Nc2cccc(S(=O)(=O)N3CCc4ccccc4C3)c2)C(=O)c2ccccc21`: the IC50 in assay [1] (setting [7]) turned out to be 7.27 µM; in assay [2], 6.08 µM; in assay [3], 11 µM; in assay [4], 21.9 µM; in assay [5], 1.92 µM; in assay [6], 4.2 µM.

For `O[C@@H](c1cc(C(F)(F)F)nc2c(C(F)(F)F)cccc12)[C@H]1CCCCN1` (relative stereo) [(S,R)-MEFLOQUINE], in assay [1] (setting [7]), the IC50 was 0.0269 µM.

For `COc1cc([C@@H]2c3cc4c(cc3[C@@H](O[C@@H]3O[C@@H]5CO[C@@H](C)O[C@H]5[C@H](O)[C@H]3O)[C@H]3COC(=O)[C@H]23)OCO4)cc(OC)c1O` [ETOPOSIDE], the figures for the IC50 in assay [3] and in assay [5] were 34 µM and 0.041 µM, respectively.

On to `COc1cc2c(cc1OC)CN(S(=O)(=O)c1cccc(NC3=C(Cl)C(=O)c4ccccc4C3=O)c1)CC2`, for which the half-maximal inhibitory concentration (IC50) in assay [1] (setting [7]) was found to be 8.79 µM; in assay [2], 26.4 µM; in assay [3], 43.3 µM; in assay [4] it was 63.1 µM; in assay [5] it was 2.34 µM; in assay [6] it was 11.2 µM.

On to `O=C1C(Cl)=C(Nc2ccc(S(=O)(=O)NCCc3ccccn3)cc2)C(=O)c2ccccc21`, for which the IC50 entry in assay [1] is “Not Active”; in assay [2], 5.88 µM; in assay [3], 10.3 µM; in assay [4], 31.4 µM; in assay [5], 1.37 µM; in assay [6] it was 99.9 µM.

As for `COc1ccc(CCNS(=O)(=O)c2cccc(NC3=C(Cl)C(=O)c4ccccc4C3=O)c2)cc1OC`, the 50% inhibitory concentration (IC50) in assay [1] (setting [7]) worked out at 10.1 µM; in assay [2], 8.5 µM; in assay [3], 9.49 µM; in assay [4] it was 27.2 µM; in assay [5], 4.95 µM; in assay [6], 3.76 µM.

Turning to `COc1cc2c(cc1OC)CN(S(=O)(=O)c1ccc(NC3=C(Cl)C(=O)c4ccccc4C3=O)cc1)CC2`, the half-maximal inhibitory concentration (IC50) in assay [1] (setting [7]) was 2.8 µM; in assay [2] it was 5.21 µM; in assay [3] it was 14.4 µM; in assay [4], 20.2 µM; in assay [5], 1.73 µM; in assay [6], 0.944 µM.

For `O=C1C(Cl)=C(Nc2cccc(S(=O)(=O)NCc3ccccn3)c2)C(=O)c2ccccc21`, the IC50 result in assay [1] is “Not Active”; in assay [2] it was 3.66 µM; in assay [3], 4.56 µM; in assay [4], 2.31 µM; in assay [5], 2.38 µM; in assay [6], 2.82 µM.

Regarding `C[C@H]1[C@@H](O)O[C@@H]2O[C@@]3(C)CC[C@H]4[C@H](C)CC[C@@H]1[C@@]24OO3` [ARTENIMOL], the half-inhibitory concentration (IC50) in assay [1] (setting [7]) was 0.00142 µM.

In the case of `O=C1C(Cl)=C(Nc2cccc(S(=O)(=O)NCCc3ccccc3)c2)C(=O)c2ccccc21`, the IC50 in assay [1] (setting [7]) came to 6.3 µM; in assay [2], 9.47 µM; in assay [3] it was 12.8 µM; in assay [4], 31.1 µM; in assay [5], 3.3 µM; in assay [6], 3.85 µM.

In the case of `O=C1C(Cl)=C(Nc2ccc(S(=O)(=O)N3CCc4ccccc4C3)cc2)C(=O)c2ccccc21`, the IC50 in assay [1] (setting [7]) worked out at 14.7 µM; in assay [2] it was 57.8 µM; in assay [3], 36.9 µM; in assay [4] it was 48.4 µM; in assay [5], 8.56 µM; in assay [6] it was 20.3 µM.

As to `O=C1C(Cl)=C(Nc2ccc(S(=O)(=O)NCCc3ccccc3)cc2)C(=O)c2ccccc21`, the 50% inhibitory concentration (IC50) entry in assay [1] was “Not Active”; in assay [2], 4.93 µM; in assay [3], 6.27 µM; in assay [4] it was 11.2 µM; in assay [5], 2.18 µM; in assay [6], greater than 107 µM.

Regarding `COc1ccc(CCNS(=O)(=O)c2ccc(NC3=C(Cl)C(=O)c4ccccc4C3=O)cc2)cc1OC`, the 50% inhibitory concentration (IC50) amounted to 9.96 µM in assay [1] (setting [7]); 5.5 µM in assay [2]; 6.07 µM in assay [3]; 13 µM in assay [4]; 2.05 µM in assay [5]; 21.1 µM in assay [6].

In the case of `COc1cccc2c1C(=O)c1c(O)c3c(c(O)c1C2=O)C[C@@](O)(C(=O)CO)C[C@@H]3O[C@H]1C[C@H](N)[C@H](O)[C@H](C)O1` [DOXORUBICIN], in assay [2], half-maximal inhibition (IC50) was put at 0.42 µM.

In turn, `Cc1c2ccncc2c(C)c2c1[nH]c1ccccc12` [ELLIPTECINE] had an IC50 in assay [6] of 4.05 µM.

Turning to `O=C1C(Cl)=C(Nc2ccc(S(=O)(=O)NCc3ccccn3)cc2)C(=O)c2ccccc21`, the 50% inhibitory concentration (IC50) entry is “Not Active” in assay [1]; 5 µM in assay [2]; 3.3 µM in assay [3]; 5.88 µM in assay [4]; 1.37 µM in assay [5]; 10.8 µM in assay [6].

For the origin of these results see ChEMBL document CHEMBL3627632, “Novel 1,4-naphthoquinone-based sulfonamides: Synthesis, QSAR, anticancer and antimalarial studies” (Eur J Med Chem, 2015).
